In ChEMBL document CHEMBL3576792, “Enhancement of antibiotic activity against multidrug-resistant bacteria by the efflux pump inhibitor 3,4-dibromopyrrole-2,5-dione isolated from a Pseudoalteromonas sp” (J Nat Prod, 2015):
In brackets after ≈: the same amount, converted by molar mass. Activity calls are given as the source filed them. The rule behind the calls is not given here.

Tests used:
[1] = (§1) Inhibition of AcrAB-TolC pump in Escherichia coli AG100 assessed as increase in intracellular H33342 fluorescence after 60 mins by efflux inhibition assay; type: cell-based; conditions: AG100, 1 h
Summary of the method: (§2)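 AG100 (wild-type K-12) or AG100A (ΔacrAB) cells were grown in Luria broth at 37 °C and 200 rpm to OD600 1.0, PBS-washed and diluted to OD600 0.3. Cells took up 2.5 μM Hoechst 33342 with 22 mM glucose at 37 °C for about 30 min, then compound (0.06–64 μg/mL) or PAβN (15.6 μg/mL) was added. Fluorescence (Ex 350/Em 460 nm) was followed for 60 min and corrected for background. The last four time points were compared to dye-only control by ANOVA with Dunnett's test, run in duplicate.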

Escherichia coli [2] = assay: as §1; type: cell-based; summary of the method: as §2
Escherichia coli [3] = assay: Potentiation of ciprofloxacin-induced antibacterial activity Escherichia coli AG102 overexpressing AcrAB-TolC assessed as ciprofloxacin MIC by p-iodonitrotetrazolium chloride colorimetric assay; type: functional
Summary of the method: (§3)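 Checkerboard microdilution in Mueller-Hinton broth: two-fold dilutions of antibiotic crossed with dilutions of test compound above, at and below their MICs. Growth was read by INT colorimetric assay, with MIC as the lowest concentration showing no visible growth. FICs and FIC index were derived from these MICs. ΔBC/pABM and ΔBC/pXYM strains were grown with 100 μg/mL ampicillin and 1 mM IPTG.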

Escherichia coli [4] = assay: Potentiation of erythromycin-induced antibacterial activity Escherichia coli AG102 overexpressing AcrAB-TolC assessed as erythromycin MIC by p-iodonitrotetrazolium chloride colorimetric assay; type: functional; summary of the method: as §3
Escherichia coli [5] = assay: Potentiation of erythromycin-induced antibacterial activity Escherichia coli transformed with plasmid carrying MG1655 deltaBC/pABM assessed as erythromycin MIC by p-iodonitrotetrazolium chloride colorimetric assay; type: functional; summary of the method: as §3
Escherichia coli [6] = assay: Potentiation of erythromycin-induced antibacterial activity Escherichia coli transformed with plasmid carrying MG1655 deltaBC/pXYM assessed as erythromycin MIC by p-iodonitrotetrazolium chloride colorimetric assay; type: functional; summary of the method: as §3
Escherichia coli [7] = assay: Potentiation of kanamycin-induced antibacterial activity Escherichia coli AG102 overexpressing AcrAB-TolC assessed as kanamycin MIC by p-iodonitrotetrazolium chloride colorimetric assay; type: functional; summary of the method: as §3
Escherichia coli [8] = assay: Potentiation of levofloxacin-induced antibacterial activity Escherichia coli AG102 overexpressing AcrAB-TolC assessed as levofloxacin MIC by p-iodonitrotetrazolium chloride colorimetric assay; type: functional; summary of the method: as §3
Escherichia coli [9] = assay: Potentiation of levofloxacin-induced antibacterial activity Escherichia coli transformed with plasmid carrying MG1655 deltaBC/pXYM assessed as levofloxacin MIC by p-iodonitrotetrazolium chloride colorimetric assay; type: functional; summary of the method: as §3
Escherichia coli [10] = assay: Potentiation of oxacillin-induced antibacterial activity Escherichia coli transformed with plasmid carrying MG1655 deltaBC/pXYM assessed as oxacillin MIC by p-iodonitrotetrazolium chloride colorimetric assay; type: functional; summary of the method: as §3
Escherichia coli [11] = assay: Potentiation of piperacillin-induced antibacterial activity Escherichia coli AG102 overexpressing AcrAB-TolC assessed as piperacillin MIC by p-iodonitrotetrazolium chloride colorimetric assay; type: functional; summary of the method: as §3
Escherichia coli [12] = assay: Potentiation of piperacillin-induced antibacterial activity Escherichia coli transformed with plasmid carrying MG1655 deltaBC/pABM assessed as piperacillin MIC by p-iodonitrotetrazolium chloride colorimetric assay; type: functional, organism-based; summary of the method: as §3
Escherichia coli [13] = assay: Potentiation of tetracycline-induced antibacterial activity Escherichia coli AG102 overexpressing AcrAB-TolC assessed as tetracycline MIC by p-iodonitrotetrazolium chloride colorimetric assay; type: functional; summary of the method: as §3
Escherichia coli [14] = assay: Potentiation of tetracycline-induced antibacterial activity Escherichia coli transformed with plasmid carrying MG1655 deltaBC/pABM assessed as tetracycline MIC by p-iodonitrotetrazolium chloride colorimetric assay; type: functional; summary of the method: as §3
Escherichia coli [15] = assay: Potentiation of tetracycline-induced antibacterial activity Escherichia coli transformed with plasmid carrying MG1655 deltaBC/pXYM assessed as tetracycline MIC by p-iodonitrotetrazolium chloride colorimetric assay; type: functional; summary of the method: as §3
Escherichia coli [16] = assay: Potentiation of ciprofloxacin-induced antibacterial activity Escherichia coli transformed with plasmid carrying MG1655 deltaBC/pABM by p-iodonitrotetrazolium chloride colorimetric assay; type: functional
Escherichia coli [17] = assay: Potentiation of levofloxacin-induced antibacterial activity Escherichia coli AG102 overexpressing AcrAB-TolC MIC by p-iodonitrotetrazolium chloride colorimetric assay; type: functional
Escherichia coli [18] = assay: Potentiation of oxacillin-induced antibacterial activity Escherichia coli transformed with plasmid carrying MG1655 deltaBC/pABM by p-iodonitrotetrazolium chloride colorimetric assay; type: functional, organism-based; summary of the method: as §3
Escherichia coli [19] = assay: Potentiation of oxacillin-induced antibacterial activity Escherichia coli transformed with plasmid carrying MG1655 deltaBC/pXYM by p-iodonitrotetrazolium chloride colorimetric assay; type: functional
Escherichia coli [20] = assay: Potentiation of piperacillin-induced antibacterial activity Escherichia coli transformed with plasmid carrying MG1655 deltaBC/pABM by p-iodonitrotetrazolium chloride colorimetric assay; type: functional, organism-based; summary of the method: as §3
Escherichia coli [21] = assay: Potentiation of tetracycline-induced antibacterial activity Escherichia coli AG102 overexpressing AcrAB-TolC by p-iodonitrotetrazolium chloride colorimetric assay; type: functional
Escherichia coli [22] = assay: Potentiation of tetracycline-induced antibacterial activity Escherichia coli transformed with plasmid carrying MG1655 deltaBC/pXYM by p-iodonitrotetrazolium chloride colorimetric assay; type: functional
Escherichia coli K-12 [23] = assay: Inhibition of AcrAB-TolC pump in Escherichia coli K-12 AG100 assessed as […] at 4 ug/ml after 60 mins by accumulation assay
Summary of the method: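 AG100 (wild-type K-12) or AG100A (ΔacrAB) grown in Luria broth at 37 °C and 200 rpm to OD600 1.0, PBS-washed, diluted to OD600 0.3. Cells given 2.5 μM H33342 with 22 mM glucose at 37 °C for ~30 min until stable, then compound (0.06–64 μg/mL) added. Fluorescence (Ex 350/Em 460) read for 60 min, background subtracted. Final 4 time points averaged; one-way ANOVA/Dunnett vs Hoechst-only; n = 8.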

Escherichia coli K-12 [24] = assay: Inhibition of AcrAB-TolC pump in Escherichia coli K-12 AG100 assessed as increase in intracellular H33342 fluorescence at 16 ug/ml after 60 mins by efflux inhibition assay; type: cell-based; summary of the method: as §2
Escherichia coli [25] = assay: Potentiation of chloramphenicol-induced antibacterial activity Escherichia coli AG102 overexpressing AcrAB-TolC by p-iodonitrotetrazolium chloride colorimetric assay; type: functional
Escherichia coli [26] = assay: Potentiation of chloramphenicol-induced antibacterial activity Escherichia coli transformed with plasmid carrying MG1655 deltaBC/pABM by p-iodonitrotetrazolium chloride colorimetric assay; type: functional
Escherichia coli [27] = assay: Potentiation of chloramphenicol-induced antibacterial activity Escherichia coli transformed with plasmid carrying MG1655 deltaBC/pXYM by p-iodonitrotetrazolium chloride colorimetric assay; type: functional
Escherichia coli [28] = assay: Antibacterial activity against Escherichia coli AG102 overexpressing AcrAB-TolC by p-iodonitrotetrazolium chloride colorimetric assay; type: functional
Summary of the method: (§4)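 Two-fold broth microdilution in Mueller-Hinton broth, read by p-iodonitrotetrazolium chloride colorimetric assay. MIC is the lowest concentration giving no visible growth. MG1655 ΔacrB ΔtolC strains carrying pABM or pXYM were always cultured with 100 μg/mL ampicillin and 1 mM IPTG. Medium, inoculum and 1% DMSO (final) served as negative control.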

Escherichia coli [29] = assay: Antibacterial activity against Escherichia coli transformed with plasmid carrying MG1655 deltaBC/pABM by p-iodonitrotetrazolium chloride colorimetric assay; type: functional; summary of the method: as §4

Structure (SMILES): O=C1NC(=O)C(Br)=C1Br
- IC50 [1]: 0.79 µg/mL (≈ 3.1 µM)
- inhibition (Escherichia coli [2]): Dose-dependent effect
- MIC (Escherichia coli [3]): 2 µg/mL
- MIC (Escherichia coli [4]): 128 µg/mL
- MIC (Escherichia coli [5]): 64 µg/mL
- MIC (Escherichia coli [6]): 32 µg/mL
- MIC (Escherichia coli [7]): 2 µg/mL
- MIC (Escherichia coli [8]): 128 µg/mL
- MIC (Escherichia coli [9]): 32 µg/mL
- MIC (Escherichia coli [10]): 64 µg/mL
- MIC (Escherichia coli [11]): 32 µg/mL
- MIC (Escherichia coli [12]): inactive
- MIC (Escherichia coli [13]): 64 µg/mL
- MIC (Escherichia coli [14]): 128 µg/mL
- MIC (Escherichia coli [15]): 8 µg/mL
- fractional inhibitory concentration index (FICI) (Escherichia coli [16]): 0.75
- fractional inhibitory concentration index (FICI) (Escherichia coli [17]): 0.36
- fractional inhibitory concentration index (FICI) (Escherichia coli [18]): inactive
- fractional inhibitory concentration index (FICI) (Escherichia coli [19]): 0.27
- fractional inhibitory concentration index (FICI) (Escherichia coli [20]): inactive
- fractional inhibitory concentration index (FICI) (Escherichia coli [21]): 0.31
- fractional inhibitory concentration index (FICI) (Escherichia coli [22]): 0.58
- RFU (Escherichia coli K-12 [23]): 1130
- RFU (Escherichia coli K-12 [24]): -34
- fractional inhibitory concentration index (FICI) (Escherichia coli [25]): 0.5
- fractional inhibitory concentration index (FICI) (Escherichia coli [26]): 0.75
- fractional inhibitory concentration index (FICI) (Escherichia coli [27]): 0.19
- MIC (Escherichia coli [28]): 256 µg/mL (≈ 1000 µM)
- MIC (Escherichia coli [29]): 256 µg/mL (≈ 1000 µM)
